The text below walks through data of ChEMBL document CHEMBL5523707, “Novel Inhibitory Site Revealed by XAP044 Mode of Action on the Metabotropic Glutamate 7 Receptor Venus Flytrap Domain” (J Med Chem, 2024).

The structures appear in SMILES notation. Active and inactive are the calls of the source. No cut-off for these calls is given here.

The term EC50 denotes the concentration that produces a half-maximal response. One may read the pEC50 as the negative decadic logarithm of the EC50, by convention in mol/L.

The target in experiment [1] is T1, Metabotropic glutamate receptor 7 (Rattus norvegicus, UniProt P35400). The experiment in a line: Inhibition of [3H] -LY341495 binding to rat mGlu7 expressed in CHO cell membrane incubated for 30 mins by liquid scintillation analysis.
For experiment [2], the species on record is Rattus norvegicus. The experiment in a line: Ratio of pEC50 for antagonist activity against LSP4-202 induced rat mGlu7 S229A mutant assessed as decrease in LSP4-202 potency by measuring LSP4-202 pEC50 at 10 uM to pEC50 for LSP4-202-induced rat mGlu7 S229A mutant.
The species named for experiment [3] is Rattus norvegicus. In words: Ratio of pEC50 for antagonist activity against LSP4-202 induced rat mGlu7 S229A mutant assessed as decrease in LSP4-202 potency by measuring LSP4-202 pEC50 at 100 uM to pEC50 for LSP4-202-induced rat mGlu7 S229A mutant.
Experiment [4] can be described thus: Antagonist activity against LSP4-202-induced rat mGlu7 […] mutant assessed as decrease in LSP4-202 potency by measuring LSP4-202 pEC50 at 10 uM.
Experiment [5] is described as follows: Antagonist activity against LSP4-202-induced rat mGlu7 […] mutant assessed as decrease in LSP4-202 potency by measuring LSP4-202 pEC50 at 3 uM.
Experiment [6] can be described thus: Antagonist activity against LSP4-202-induced rat mGlu7 […] mutant assessed as decrease in LSP4-202 potency by measuring LSP4-202 pEC50 at 30 uM.
For experiment [7], the target named is T1, Metabotropic glutamate receptor 7. The experiment in a line: Antagonist activity against rat mGlu7 activation transfected in HEK293 cells co-transfected with chimeric Gqi9 incubated for 24 hrs in presence of LSP4-2022 by IP-one HTRF assay. The class given is functional, cell-based. In short, it runs like this: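 Inhibition curves were run with increasing inhibitor concentrations against IP1 production by 30 µM LSP4-2022. Rat mGlu7 was co-expressed with Gqα9 in HEK293 and assayed 24 h post-transfection with IP-One HTRF. IC50/pIC50 are means ± sem of independent experiments in triplicates. pIC50 compared to reference by unpaired t-test.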
(In general: In TR-FRET formats the signal depends on donor and acceptor labels being close together.)

For experiment [8], the species on record is Rattus norvegicus. The experiment in a line: Ratio of pEC50 for antagonist activity against LSP4-202 induced wild type rat mGlu7 assessed as decrease in LSP4-202 potency by measuring LSP4-202 pEC50 at 3 uM to pEC50 for LSP4-202-induced wild type rat mGlu7.
Experiment [9] is filed under the species Rattus norvegicus. In words: Ratio of pEC50 for antagonist activity against LSP4-202 induced wild type rat mGlu7 assessed as decrease in LSP4-202 potency by measuring LSP4-202 pEC50 at 30 uM to pEC50 for LSP4-202-induced wild type rat mGlu7.
Experiment [10] is filed under the species Rattus norvegicus. In words: Ratio of pEC50 for antagonist activity against LSP4-202-induced rat mGlu7 activation transfected in HEK293 cells co-transfected with chimeric Gqi9 assessed as decrease in LSP4-202 potency to pEC50 for LSP4-202-induced rat mGlu7 activation transfected in HEK293 cells co-transfected with chimeric Gqi9. The class given is cell-based. In short, it runs like this:
(§1)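 IP-One HTRF IP1 read-out in HEK293 transiently expressing rat mGlu7 plus chimeric Gqα9, 24 h after electroporation. LSP4-2022 concentration-response was tested with derivatives at 30 or 100 µM. Gives pEC50, pEC50/pEC50 control ratio, and max as % of LSP4-2022 maximal effect over basal. Triplicates, n independent experiments; paired t-test.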

The species entered for experiment [11] is Rattus norvegicus. In words: Ratio of pEC50 for antagonist activity against LSP4-202 induced rat mGlu7 S229A mutant assessed as decrease in LSP4-202 potency by measuring LSP4-202 pEC50 at 3 uM to pEC50 for LSP4-202-induced rat mGlu7 S229A mutant.
A short description of experiment [12]: Antagonist activity against LSP4-202-induced rat mGlu7 […] mutant assessed as decrease in LSP4-202 potency by measuring LSP4-202 pEC50 at 100 uM.
The species named for experiment [13] is Rattus norvegicus. The experiment in a line: Ratio of pEC50 for antagonist activity against LSP4-202 induced rat mGlu7 S229A mutant assessed as decrease in LSP4-202 potency by measuring LSP4-202 pEC50 at 30 uM to pEC50 for LSP4-202-induced rat mGlu7 S229A mutant.
For experiment [14], the target named is Metabotropic glutamate receptor 7 (Rattus norvegicus) (UniProt P35400). The experiment in a line: Competitive antagonist activity against rat mGlu7 receptor assessed as decrease in LSP4-202 effect at 0.3 to 30 uM by Schild plot analysis. The settings on record: filed as antagonist, dose 0.3-30 µM. In short, it runs like this:
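Schild analysis used the shift of LSP4-2022 concentration-response curves in IP-One IP1 assays. Cells were HEK293 co-transfected with rat mGlu7 and Gqα9. Data are means ± sem of 3 to 11 experiments run in triplicates.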

The species named for experiment [15] is Rattus norvegicus. The experiment in a line: Ratio of pEC50 for antagonist activity against LSP4-202 induced wild type rat mGlu7 assessed as decrease in LSP4-202 potency by measuring LSP4-202 pEC50 at 10 uM to pEC50 for LSP4-202-induced wild type rat mGlu7.
The target of experiment [16] is T1, Metabotropic glutamate receptor 7. The experiment in a line: Antagonist activity against LSP4-202-induced rat mGlu7 activation transfected in HEK293 cells co-transfected with chimeric Gqi9 assessed as decrease in LSP4-202 potency by measuring LSP4-202 pEC50 incubated for 24 hrs by IP-one HTRF assay. The format is functional, cell-based. The procedure, abridged: as §1

A short description of experiment [17]: Agonist activity at rat mGlu7 N74K/loop 4 region.
The nature of experiment [18]: Agonist activity at rat mGlu7 N288A mutant.
Experiment [19] is described as follows: Agonist activity at rat mGlu7 K233S mutant.
For experiment [20], the target named is Metabotropic glutamate receptor 4 (Rattus norvegicus, UniProt P31423, K74A). In words: Agonist activity against rat mGlu4 K74A mutant.
The target of experiment [21] is T1, Metabotropic glutamate receptor 7. The experiment in a line: Agonist activity at wild type rat mGlu7. The class given is functional. The procedure, abridged:
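HEK293 cells were transiently transfected by electroporation with rat mGlu7 plasmid plus chimeric Gqα9 to couple to phospholipase C. They were grown in DMEM with 10% FBS on polyornithine-coated wells at 150 000 cells/well.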

Experiment [22] has as its target Metabotropic glutamate receptor 7 (Rattus norvegicus, UniProt P35400, N74A). The experiment in a line: Agonist activity at rat mGlu7 N74A mutant.
The nature of experiment [23]: Agonist activity at rat mGlu7 loop beta10-alpha7 region.
Experiment [24] concerns the target Metabotropic glutamate receptor 4 (Rattus norvegicus, UniProt P31423, S160D). The experiment in a line: Agonist activity against rat mGlu4 S160D mutant.
A short description of experiment [25]: Agonist activity at rat mGlu7 S237A mutant.
Experiment [26] concerns the target Metabotropic glutamate receptor 7 (Rattus norvegicus, UniProt P35400, K60A/S160A). The experiment in a line: Agonist activity at rat mGlu7 K60A/S160A mutant.
Experiment [27] can be described thus: Agonist activity at rat mGlu7 D314A mutant.
Experiment [28] can be described thus: Agonist activity at rat mGlu7 S229A mutant.
Experiment [29] can be described thus: Agonist activity at rat mGlu7 K233D mutant.
Experiment [30] has as its target Metabotropic glutamate receptor 7 (Rattus norvegicus, UniProt P35400, K60A). In words: Agonist activity at rat mGlu7 K60A mutant.
Experiment [31] addresses Metabotropic glutamate receptor 7 (Rattus norvegicus, UniProt P35400, S160A). The experiment in a line: Agonist activity at rat mGlu7 S160A mutant.
In experiment [32] the target is Metabotropic glutamate receptor 7 (Rattus norvegicus, UniProt P35400, Q258A). In words: Agonist activity at rat mGlu7 Q258A mutant.
Experiment [33] can be described thus: Agonist activity at rat mGlu7 Q258R/D262/R263 mutant.
Experiment [34] has as its target Metabotropic glutamate receptor 4 (Rattus norvegicus, UniProt P31423, R258A). The experiment in a line: Agonist activity at rat mGlu4 R258A mutant.
The target of experiment [35] is Metabotropic glutamate receptor 4 (Rattus norvegicus, UniProt P31423). The experiment in a line: Agonist activity against wild type rat mGlu4. The class given is functional.
Experiment [36] is described as follows: Agonist activity at rat mGlu4 R258Q/D262/R263 mutant.
Experiment [37] in a line: Agonist activity at rat mGlu7 K233A mutant.
Experiment [38] can be described thus: Agonist activity at rat mGlu4 loop beta-10-alpha7 region.
For experiment [39], the target named is Metabotropic glutamate receptor 4 (Rattus norvegicus, UniProt P31423, S160A). The experiment in a line: Agonist activity against rat mGlu4 S160A mutant.
Experiment [40] deals with Metabotropic glutamate receptor 7 (Rattus norvegicus, UniProt P35400, N74K). In words: Agonist activity at rat mGlu7 N74K mutant.
Experiment [41] concerns the target Metabotropic glutamate receptor 4 (Rattus norvegicus, UniProt P31423, R60A). In words: Agonist activity against rat mGlu4 R60A mutant.

T1 sequence (P35400 whole entry): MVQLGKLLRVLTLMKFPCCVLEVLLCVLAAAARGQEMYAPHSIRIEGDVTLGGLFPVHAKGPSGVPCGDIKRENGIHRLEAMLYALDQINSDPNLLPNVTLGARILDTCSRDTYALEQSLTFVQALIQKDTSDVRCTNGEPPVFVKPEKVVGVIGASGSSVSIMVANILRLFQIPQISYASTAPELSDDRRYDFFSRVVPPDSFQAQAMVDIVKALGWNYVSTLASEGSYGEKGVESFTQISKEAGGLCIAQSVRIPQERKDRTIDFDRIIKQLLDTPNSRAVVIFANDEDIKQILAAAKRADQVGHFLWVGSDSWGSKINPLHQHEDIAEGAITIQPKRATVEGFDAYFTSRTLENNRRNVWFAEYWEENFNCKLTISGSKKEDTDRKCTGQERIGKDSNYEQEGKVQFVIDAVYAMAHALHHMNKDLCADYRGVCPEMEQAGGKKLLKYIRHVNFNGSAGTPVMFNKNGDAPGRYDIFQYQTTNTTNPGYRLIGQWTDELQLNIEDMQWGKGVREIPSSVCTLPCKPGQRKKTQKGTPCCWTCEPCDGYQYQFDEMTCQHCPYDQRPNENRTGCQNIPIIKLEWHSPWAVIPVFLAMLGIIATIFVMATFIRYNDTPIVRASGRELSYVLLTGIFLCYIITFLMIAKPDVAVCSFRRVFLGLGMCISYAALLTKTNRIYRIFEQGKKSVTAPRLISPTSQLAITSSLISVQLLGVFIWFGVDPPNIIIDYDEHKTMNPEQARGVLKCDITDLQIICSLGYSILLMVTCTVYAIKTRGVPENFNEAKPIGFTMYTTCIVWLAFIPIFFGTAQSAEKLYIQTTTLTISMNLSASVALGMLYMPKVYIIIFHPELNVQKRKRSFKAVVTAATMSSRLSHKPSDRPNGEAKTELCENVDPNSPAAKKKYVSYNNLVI
Metabotropic glutamate receptor 7 (Rattus norvegicus, UniProt P35400, N74A), sequence (P35400 35-915 N74A limits assumed): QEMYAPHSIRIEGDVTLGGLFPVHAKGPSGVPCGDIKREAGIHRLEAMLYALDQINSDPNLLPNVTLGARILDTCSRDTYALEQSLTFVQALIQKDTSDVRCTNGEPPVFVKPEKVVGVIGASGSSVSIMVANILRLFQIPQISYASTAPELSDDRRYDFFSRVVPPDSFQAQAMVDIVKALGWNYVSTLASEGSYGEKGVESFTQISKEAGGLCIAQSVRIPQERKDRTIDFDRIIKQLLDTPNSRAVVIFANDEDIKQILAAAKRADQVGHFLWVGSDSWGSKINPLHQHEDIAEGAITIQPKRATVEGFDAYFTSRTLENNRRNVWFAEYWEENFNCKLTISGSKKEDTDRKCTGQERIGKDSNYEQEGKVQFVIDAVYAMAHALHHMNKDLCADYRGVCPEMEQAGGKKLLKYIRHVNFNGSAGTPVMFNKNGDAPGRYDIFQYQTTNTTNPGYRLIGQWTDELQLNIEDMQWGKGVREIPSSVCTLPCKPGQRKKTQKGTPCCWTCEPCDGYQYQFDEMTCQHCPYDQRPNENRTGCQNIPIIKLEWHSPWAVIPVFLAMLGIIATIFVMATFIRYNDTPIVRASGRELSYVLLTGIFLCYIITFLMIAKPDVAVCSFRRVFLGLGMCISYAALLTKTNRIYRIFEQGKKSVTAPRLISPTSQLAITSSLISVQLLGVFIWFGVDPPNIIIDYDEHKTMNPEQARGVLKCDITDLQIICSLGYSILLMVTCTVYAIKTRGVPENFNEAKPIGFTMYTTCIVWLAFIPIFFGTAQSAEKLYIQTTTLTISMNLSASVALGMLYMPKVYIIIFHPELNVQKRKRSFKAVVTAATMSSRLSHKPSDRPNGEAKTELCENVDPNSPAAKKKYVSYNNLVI
Metabotropic glutamate receptor 4 (Rattus norvegicus, UniProt P31423, R60A), sequence (P31423 33-912 R60A limits assumed): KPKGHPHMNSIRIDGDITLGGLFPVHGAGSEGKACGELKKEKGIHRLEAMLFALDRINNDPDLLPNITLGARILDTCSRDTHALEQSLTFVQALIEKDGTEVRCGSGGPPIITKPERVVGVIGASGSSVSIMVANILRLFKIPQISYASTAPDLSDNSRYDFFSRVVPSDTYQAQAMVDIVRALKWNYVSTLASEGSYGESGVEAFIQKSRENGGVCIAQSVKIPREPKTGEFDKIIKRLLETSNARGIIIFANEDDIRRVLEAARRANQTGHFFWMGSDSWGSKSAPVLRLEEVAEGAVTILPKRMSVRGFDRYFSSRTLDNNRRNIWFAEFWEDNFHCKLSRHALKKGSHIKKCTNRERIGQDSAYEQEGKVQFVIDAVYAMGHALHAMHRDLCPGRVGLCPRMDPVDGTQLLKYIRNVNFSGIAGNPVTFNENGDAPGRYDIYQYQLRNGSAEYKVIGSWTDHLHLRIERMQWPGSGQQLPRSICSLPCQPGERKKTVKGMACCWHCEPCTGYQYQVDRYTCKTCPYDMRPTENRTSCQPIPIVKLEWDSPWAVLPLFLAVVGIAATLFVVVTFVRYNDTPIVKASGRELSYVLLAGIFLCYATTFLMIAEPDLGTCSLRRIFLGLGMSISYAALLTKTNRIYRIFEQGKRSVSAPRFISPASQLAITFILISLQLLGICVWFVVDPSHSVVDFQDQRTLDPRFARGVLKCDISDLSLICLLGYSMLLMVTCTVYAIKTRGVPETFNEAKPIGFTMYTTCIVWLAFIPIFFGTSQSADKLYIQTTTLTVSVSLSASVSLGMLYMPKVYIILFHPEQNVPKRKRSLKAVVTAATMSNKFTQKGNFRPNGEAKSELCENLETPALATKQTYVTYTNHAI
Metabotropic glutamate receptor 4 (Rattus norvegicus, UniProt P31423, K74A), sequence (P31423 33-912 K74A limits assumed): as the sequence (P31423 33-912 R60A limits assumed) above, with A28R, K42A counted along it
Metabotropic glutamate receptor 4 (Rattus norvegicus, UniProt P31423, R258A), sequence (P31423 33-912 R258A limits assumed): as the sequence (P31423 33-912 R60A limits assumed) above, with A28R, R226A counted along it

Consider `N[C@](CC1c2ccccc2Oc2ccccc21)(C(=O)O)[C@H]1C[C@@H]1C(=O)O`, for which the IC50 in [1] was determined as 0.19 µM.
On to `O=C(COc1ccc(Br)cc1F)c1ccc(O)c(F)c1`, for which the Ratio in the experiment filed under Rattus norvegicus [2] was 0.97; in the experiment filed under Rattus norvegicus [3], 0.82; in the experiment listed under Rattus norvegicus [8], 0.82; in the experiment filed under Rattus norvegicus [9], 0.59; in the experiment filed under Rattus norvegicus [10], < 0.6; in the experiment listed under Rattus norvegicus [11], 1. The Ratio in the experiment filed under Rattus norvegicus [13] is 0.91; in the experiment filed under Rattus norvegicus [15] it was 0.72. The EC50 stood at 9.91 µM in experiment [4], 6.88 µM in experiment [5], 21.7 µM in experiment [6] and 60.7 µM in experiment [12]. The pEC50 in experiment [4] is 5; in experiment [5] it was 5.16; in experiment [6] it was 4.68; in experiment [12], 4.25. Moreover, the IC50 in experiment [7] (read-out: IC50) was 0.95 µM; in experiment [7] (read-out: pIC50 (converted)), 0.851 µM. Further, the outcome in experiment [14] was Active.
`N[C@@H](CCP(=O)(O)C(O)c1ccc(OCC(=O)O)cc1)C(=O)O` (stereo partly specified): the 50% effective concentration (EC50) is 19.5 µM in experiment [16]; 2.56 µM in [17]; 49.3 µM in experiment [18]; 40.9 µM in [19]; 0.024 µM in experiment [20]; 21.2 µM in [21]. The EC50 in [22] was 32 µM; in [23] it was 2.18 µM; in [24], 18.5 µM; in [25] it was 18.3 µM; in [26], > 300 µM; in experiment [27] it was > 1000 µM. The EC50 was 14.5 µM in [28]; 155 µM in experiment [29]; 178 µM in experiment [30]; > 300 µM in [31]; 18.2 µM in [32]; 13.9 µM in [33]. Besides, the 50% effective concentration (EC50) in experiment [34] was found to be 4.91 µM; in experiment [35] it was 0.833 µM; in experiment [36] it was 7 µM; in experiment [37], 87.7 µM; in [38], 3.68 µM; in experiment [39], 26.2 µM. The values for the EC50 in [40] and in experiment [41] were 47 µM and 9.07 µM, respectively. The pEC50 is 4.39 in experiment [19]; 4.74 in experiment [25]; 4.96 in [28]; 3.83 in experiment [29]; 4.06 in experiment [37].
